The results in this text go back to ChEMBL document CHEMBL1129264, “Mercaptoacyl dipeptides as orally active dual inhibitors of angiotensin-converting enzyme and neutral endopeptidase” (1996).

What all share (format): organism-based
The target of assay [1] is T1, Angiotensin-converting enzyme (Rattus norvegicus) (UniProt P47820).
T1 sequence (whole entry): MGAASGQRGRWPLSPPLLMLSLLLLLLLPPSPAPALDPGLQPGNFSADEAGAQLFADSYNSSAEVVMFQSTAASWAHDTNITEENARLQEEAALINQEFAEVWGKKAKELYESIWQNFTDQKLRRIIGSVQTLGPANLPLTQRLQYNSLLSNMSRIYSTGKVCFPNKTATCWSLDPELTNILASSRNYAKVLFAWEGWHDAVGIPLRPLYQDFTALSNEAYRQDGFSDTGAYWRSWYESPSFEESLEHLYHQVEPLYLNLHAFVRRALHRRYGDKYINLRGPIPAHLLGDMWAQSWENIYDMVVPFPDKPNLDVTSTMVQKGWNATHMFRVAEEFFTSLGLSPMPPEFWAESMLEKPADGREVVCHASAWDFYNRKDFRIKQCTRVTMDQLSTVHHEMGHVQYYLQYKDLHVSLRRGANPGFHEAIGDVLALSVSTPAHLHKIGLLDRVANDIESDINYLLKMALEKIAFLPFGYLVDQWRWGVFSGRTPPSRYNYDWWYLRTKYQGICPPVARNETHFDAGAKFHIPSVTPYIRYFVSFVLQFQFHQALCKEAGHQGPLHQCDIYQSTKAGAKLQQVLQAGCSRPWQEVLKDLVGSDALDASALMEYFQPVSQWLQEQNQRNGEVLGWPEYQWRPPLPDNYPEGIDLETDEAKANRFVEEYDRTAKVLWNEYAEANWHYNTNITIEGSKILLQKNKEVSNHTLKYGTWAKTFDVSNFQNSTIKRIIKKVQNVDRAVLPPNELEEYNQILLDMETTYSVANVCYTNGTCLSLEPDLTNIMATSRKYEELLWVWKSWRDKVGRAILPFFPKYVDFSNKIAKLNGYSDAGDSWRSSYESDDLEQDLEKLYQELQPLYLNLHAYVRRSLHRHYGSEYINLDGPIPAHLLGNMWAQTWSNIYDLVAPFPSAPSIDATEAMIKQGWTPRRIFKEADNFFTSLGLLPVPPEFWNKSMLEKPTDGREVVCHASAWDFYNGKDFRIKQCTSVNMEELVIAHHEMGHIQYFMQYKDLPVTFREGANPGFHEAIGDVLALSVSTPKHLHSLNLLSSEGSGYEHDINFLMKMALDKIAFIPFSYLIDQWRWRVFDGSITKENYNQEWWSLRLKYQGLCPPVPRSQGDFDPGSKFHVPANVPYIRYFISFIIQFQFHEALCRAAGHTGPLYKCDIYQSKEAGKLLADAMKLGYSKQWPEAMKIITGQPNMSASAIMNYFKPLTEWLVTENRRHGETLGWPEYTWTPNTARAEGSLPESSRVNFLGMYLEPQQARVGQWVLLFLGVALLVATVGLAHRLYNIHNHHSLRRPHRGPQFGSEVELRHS
The assay is described as follows: Compound was tested for plasma inhibition of Angiotensin I converting enzyme activity in the conscious rat. Expressed as Inhibition of AI pressor response at 2 hr at a dose of 12.8 mg/kg po. On the set-up: dose 12.8 mg/kg. In outline: (§1)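 Male conscious normotensive Sprague-Dawley rats (275-390 g), given femoral arterial and venous catheters under methohexital sodium (75 mg/kg ip) anesthesia. Next day, pressor responses to three angiotensin-I challenges (300 ng/kg iv) recorded by direct arterial pressure. Compound then dosed orally, and AI challenge repeated at set times. Each post-dose response compared with the mean of the three baseline responses, giving % inhibition.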

In assay [2] the target is T1, Angiotensin-converting enzyme (Rattus norvegicus). The assay is described as follows: Compound was tested for plasma inhibition of Angiotensin I converting enzyme activity in the conscious rat. Expressed as Inhibition of AI pressor response at 6 hr at a dose of 12.8 mg/kg po. Also noted: dose 12.8 mg/kg. In short, it runs like this:
(§2)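 Male conscious normotensive Sprague-Dawley rats (275-390 g), prepared under methohexital sodium (75 mg/kg ip) with femoral arterial and venous catheters. The next day, pressor responses to three angiotensin-I challenges (300 ng/kg iv) were recorded. Compound was then given orally and angiotensin-I challenges were repeated at set times. Percent inhibition is relative to the mean of the three baseline responses.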

For assay [3] the target is unchanged. The assay is described as follows: Compound was tested for plasma inhibition of Angiotensin I converting enzyme activity in the conscious rat. Expressed as Inhibition of AI pressor response at 1 hr at a dose of 12.8 mg/kg po. Also noted: dose 12.8 mg/kg. In short, it runs like this:
as §1

The target is the same in assay [4]. The assay is described as follows: Compound was tested for plasma inhibition of Angiotensin I converting enzyme activity in the conscious rat. Expressed as Inhibition of AI pressor response at 4 hr at a dose of 10 mg/kg po. Also noted: dose 10 mg/kg. In outline: as §1
Assay [5] has the same target. The assay is described as follows: Compound was tested for plasma inhibition of Angiotensin I converting enzyme activity in the conscious rat. Expressed as Inhibition of AI pressor response at 2 hr at a dose of 13.1 mg/kg po. Also noted: dose 13.1 mg/kg. In outline:
as §1

The target is the same in assay [6]. As to the kind of experiment: Compound was tested for plasma inhibition of Angiotensin I converting enzyme activity in the conscious rat. Expressed as Inhibition of AI pressor response at 6 hr at a dose of 13.1 mg/kg po. Also noted: dose 13.1 mg/kg. In outline:
as §2

The target is the same in assay [7]. The assay is described as follows: Compound was tested for plasma inhibition of Angiotensin I converting enzyme activity in the conscious rat. Expressed as Inhibition of AI pressor response at 4 hr at a dose of 13.1 mg/kg po. Also noted: dose 13.1 mg/kg. In short, it runs like this: as §2
Assay [8] shares this target. The assay is described as follows: Compound was tested for plasma inhibition of Angiotensin I converting enzyme activity in the conscious rat. Expressed as Inhibition of AI pressor response at 1 hr at a dose of 13.1 mg/kg po. On the set-up: dose 13.1 mg/kg. In outline: as §1
For assay [9] the target is unchanged. The assay is described as follows: Compound was tested for plasma inhibition of Angiotensin I converting enzyme activity in the conscious rat. Expressed as Inhibition of AI pressor response at 2 hr at a dose of 12.7 mg/kg po. On the set-up: dose 12.7 mg/kg. In outline: as §1
The target is the same in assay [10]. The assay is described as follows: Compound was tested for plasma inhibition of Angiotensin I converting enzyme activity in the conscious rat. Expressed as Inhibition of AI pressor response at 6 hr at a dose of 12.7 mg/kg po. Also noted: dose 12.7 mg/kg. In short, it runs like this:
as §2

The target is the same in assay [11]. As to the kind of experiment: Compound was tested for plasma inhibition of Angiotensin I converting enzyme activity in the conscious rat. Expressed as Inhibition of AI pressor response at 4 hr at a dose of 12.7 mg/kg po. Also noted: dose 12.7 mg/kg. In outline: as §1
Assay [12] shares this target. As to the kind of experiment: Compound was tested for plasma inhibition of Angiotensin I converting enzyme activity in the conscious rat. Expressed as Inhibition of AI pressor response at 1 hr at a dose of 12.7 mg/kg po. On the set-up: dose 12.7 mg/kg. In short, it runs like this: as §1
Assay [13] shares this target. The assay is described as follows: Compound was tested for plasma inhibition of Angiotensin I converting enzyme activity in the conscious rat. Expressed as Inhibition of AI pressor response at 4 hr at a dose of 12.8 mg/kg po. On the set-up: dose 12.8 mg/kg. In short, it runs like this:
as §1

The target is the same in assay [14]. As to the kind of experiment: Compound was tested for plasma inhibition of Angiotensin I converting enzyme activity in the conscious rat. Expressed as Inhibition of AI pressor response at 1 hr at a dose of 10 mg/kg po. On the set-up: dose 10 mg/kg. In short, it runs like this:
as §1

For assay [15] the target is unchanged. As to the kind of experiment: Compound was tested for plasma inhibition of Angiotensin I converting enzyme activity in the conscious rat. Expressed as Inhibition of AI pressor response at 2 hr at a dose of 10 mg/kg po. On the set-up: dose 10 mg/kg. In short, it runs like this:
as §1

For assay [16] the target is unchanged. The assay is described as follows: Compound was tested for plasma inhibition of Angiotensin I converting enzyme activity in the conscious rat. Expressed as Inhibition of AI pressor response at 6 hr at a dose of 10 mg/kg po. Also noted: dose 10 mg/kg. In outline: as §2
Assay [17] shares this target. The assay is described as follows: Compound was tested for plasma inhibition of Angiotensin I converting enzyme activity in the conscious rat. Expressed as Inhibition of AI pressor response at 6 hr at a dose of 11.7 mg/kg po. Also noted: dose 11.7 mg/kg. In short, it runs like this:
as §2

For assay [18] the target is unchanged. As to the kind of experiment: Compound was tested for plasma inhibition of Angiotensin I converting enzyme activity in the conscious rat. Expressed as Inhibition of AI pressor response at 1 hr at a dose of 11.7 mg/kg po. On the set-up: dose 11.7 mg/kg. In outline:
as §1

For assay [19] the target is unchanged. The assay is described as follows: Compound was tested for plasma inhibition of Angiotensin I converting enzyme activity in the conscious rat. Expressed as Inhibition of AI pressor response at 4 hr at a dose of 11.7 mg/kg po. On the set-up: dose 11.7 mg/kg. In outline: as §1
For assay [20] the target is unchanged. As to the kind of experiment: Compound was tested for plasma inhibition of Angiotensin I converting enzyme activity in the conscious rat. Expressed as Inhibition of AI pressor response at 2 hr at a dose of 11.7 mg/kg po. On the set-up: dose 11.7 mg/kg. In outline: as §1

Regarding `CCCCOC(=O)[C@H](Cc1ccc(OC)cc1)NC(=O)C1(NC(=O)[C@H](SC(C)=O)C(C)C)CCCC1`, the inhibition (as a rule, the relative decrease from the control value, in per cent) in [1] came to 70%; in [2], 58%; in assay [3], 75%; in assay [4], 65%.

As for `CCCCOC(=O)[C@H](Cc1ccc(O)cc1)NC(=O)C1(NC(=O)[C@H](SC(=O)COC)C(C)C)CCCC1`, the inhibition in [5] turned out to be 75%; in [6] it was 54%; in assay [7], 58%; in assay [8], 76%.

Consider `CC(=O)S[C@@H](C(=O)NC1(C(=O)N[C@@H](Cc2ccc(O)cc2)C(=O)OC2CCCC2)CCCC1)C(C)C`, for which the inhibition in assay [9] is 51%; in [10], 29%; in [11], 33%; in assay [12] it was 58%.

`CCCCCCOC(=O)[C@H](Cc1ccc(O)cc1)NC(=O)C1(NC(=O)[C@H](SC(C)=O)C(C)C)CCCC1`: the inhibition was determined as 78% in [5], 16% in assay [6], 61% in assay [7] and 64% in [8].

As for `CCOC(=O)[C@H](Cc1ccc(O)cc1)NC(=O)C1(NC(=O)[C@H](SC(=O)CN(C)C)C(C)C)CCCC1`, the inhibition in assay [1] was found to be 63%; in [13] it was 35%; in assay [2], 18%; in assay [3], 70%.

For the molecule `CCOC(=O)[C@H](Cc1ccc(O)cc1)NC(=O)C1(NC(=O)[C@H](SC(C)=O)C(C)C)CCCC1`, the inhibition in assay [14] was 86%; in [15] it was 81%; in assay [4], 83%; in [16], 47%.

Turning to `CCOC(=O)[C@H](Cc1ccc(O)cc1)NC(=O)C1(NC(=O)[C@H](SC(=O)C(C)(C)C)C(C)C)CCCC1`, the inhibition in [1] stood at 17%; in assay [13] it was 14%; in [2] it was 19%; in assay [3], 8%.

`CCOC(=O)[C@H](Cc1ccc(OC)cc1)NC(=O)C1(NC(=O)[C@H](SC(=O)COC)C(C)C)CCCC1`: the inhibition turned out to be 52% in [17], 81% in [18], 76% in assay [19] and 91% in assay [20].
